From ChEMBL document CHEMBL4052634, “Covalent inhibitors of LgtC: A blueprint for the discovery of non-substrate-like inhibitors for bacterial glycosyltransferases” (Bioorg Med Chem, 2017)
Activity calls are given as the source filed them.

Columns and labels:
Neisseria meningitidis [1] = experiment: Inhibition of Neisseria meningitidis alpha-1,4-galactosyltransferase at 25 to 100 uM using lactose as substrate preincubated for 10 mins in presence of UDP-Gal followed by substrate addition measured after 20 mins
Procedure, shortened: (§1)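 LgtC pre-incubated 10 min at 30 °C with inhibitor (DMSO, 10% final) and UDP-Gal 28 µM in 13 mM HEPES pH 7.0 with MnCl2 5 mM, CIP 10 U/mL, lysozyme 1 mg/mL, 0.01% Triton; lactose 2 mM then added, 20 min at 30 °C; malachite green absorbance at 620 nm converted via UDP calibration; triplicate.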

Neisseria meningitidis [2] = experiment: Inhibition of Neisseria meningitidis alpha-1,4-galactosyltransferase at 25 to 50 uM using lactose as substrate preincubated for 10 mins in presence of UDP-Gal followed by substrate addition measured after 20 mins; procedure, shortened: as §1
Neisseria meningitidis [3] = experiment: Inhibition of Neisseria meningitidis alpha-1,4-galactosyltransferase C246A mutant expressed in Escherichia coli BL21(DE3) at 100 uM using lactose as substrate in presence of UDP-Gal measured after 20 min by malachite green dye-based assay
Procedure, shortened: (§2)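 Mutant LgtC (His-tag purified, Superdex 200), DTT-activated (10 mM, 1:1, 30 min, 30 °C), no pre-incubation with inhibitor. Final: 2 mM lactose, 28 µM UDP-Gal, 5 mM MnCl2, phosphatase CIP 10 U/mL, lysozyme 1 mg/mL, 0.01% Triton, 13 mM HEPES pH 7.0, 10% DMSO; 20 min, 30 °C. UDP read at 620 nm vs UDP calibration, background-corrected; triplicate.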

Neisseria meningitidis [4] = experiment: Competitive inhibition of Neisseria meningitidis alpha-1,4-galactosyltransferase at 1 to 5 uM using lactose as substrate measured after 20 mins in presence of fixed concentration of UDP-Gal donor and varying concentration of lactose acceptor by Dixon/Cornish-Bowden plot analysis
Procedure, shortened: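 Acceptor kinetics using standard protocol without pre-incubation: DTT-activated LgtC, UDP-Gal fixed at 100 µM, inhibitor 1, 2, 3, 4, 5 µM, lactose 5, 15, 25 mM, with 5 mM MnCl2, CIP 10 U/ml, lysozyme 1 mg/ml, 0.01% Triton, 13 mM HEPES pH 7.0, 10% DMSO; 20 min at 30 °C, donor turnover <10%; UDP released read by malachite green.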

Neisseria meningitidis [5] = experiment: Inhibition of Neisseria meningitidis alpha-1,4-galactosyltransferase assessed as enzyme activity at 100 uM using beta-lactose as substrate preincubated for 10 mins in presence of UDP-Gal donor followed by substrate addition incubated for 20 mins measured before diafiltration by colorimetric analysis (reference value: 84%)
Procedure, shortened: (§3)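 DTT-activated LgtC pre-incubated with inhibitor (100 µM) or DMSO plus UDP-Gal 28 µM, 10 min at 30 °C; lactose 2 mM added, 20 min at 30 °C. Activity measured in samples taken before, and after diafiltration (10 kDa cut-off, 4 °C, two 50 min spins with one HEPES pH 7.0 wash), under standard conditions (2 mM lactose, 28 µM UDP-Gal, 20 min, 30 °C), malachite green readout.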

Pasteurella multocida = experiment: Inhibition of Pasteurella multocida alpha-2,3-sialyltransferase at 150 uM using beta-lactose as substrate in presence of CMP-Neu5Ac measured after 20 mins by malachite green dye-based assay
[6] = biological target: Intestinal-type alkaline phosphatase (Bos taurus) (UniProt P19111); experiment: Inhibition of calf intestinal alkaline […] at 0.1 to 100 uM using UDP as substrate after 20 mins by malachite green dye-based assay
Neisseria meningitidis [7] = experiment: Inhibition of Neisseria meningitidis alpha-1,4-galactosyltransferase assessed as enzyme activity at 100 uM using beta-lactose as substrate in presence of UDP-Gal donor/lactose acceptor incubated for 20 mins measured after diafiltration by colorimetric analysis (reference value: 85 %); procedure, shortened: as §3
[8] = Binding affinity to L-lysine assessed as adduct formation at 0.06 mmol by 1H NMR analysis
Procedure, shortened: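 Lysine (0.06 mmol in D2O) mixed with inhibitor (0.06 mmol) in d6-DMSO in an NMR tube by shaking; 1H-NMR spectra at 400 MHz, 298 K, taken at time points over 0-190 min.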

[9] = Inhibition of Neisseria meningitidis alpha-1,4-galactosyltransferase using lactose as substrate in presence of UDP-Gal measured after 20 min by malachite green dye-based assay
Procedure, shortened: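 Recombinant LgtC, pre-activated with DTT (10 mM, 1:1, 30 min, 30 °C). Reaction contained MnCl2 5 mM, CIP 10 U/mL, lysozyme 1 mg/mL, Triton 0.01%, 13 mM HEPES pH 7.0, lactose 2 mM, inhibitor 0.1–100 µM (10% DMSO final), UDP-Gal 28 µM. No pre-incubation; 20 min at 30 °C. Released phosphate read by malachite green at 620 nm against a UDP calibration curve. Turnover adjusted to 20–50%. IC50 from sigmoidal fit of background-corrected % activity; at least triplicate.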

[10] = biological target: T1, Galactoside alpha-(1,2)-fucosyltransferase 2 (Homo sapiens) (UniProt Q10981); experiment: Inhibition of human fucosyltransferase2 at 150 uM using alpha-lactose as substrate in presence of GDP-Fuc measured after 20 mins by malachite green dye-based assay
T1 sequence (whole entry): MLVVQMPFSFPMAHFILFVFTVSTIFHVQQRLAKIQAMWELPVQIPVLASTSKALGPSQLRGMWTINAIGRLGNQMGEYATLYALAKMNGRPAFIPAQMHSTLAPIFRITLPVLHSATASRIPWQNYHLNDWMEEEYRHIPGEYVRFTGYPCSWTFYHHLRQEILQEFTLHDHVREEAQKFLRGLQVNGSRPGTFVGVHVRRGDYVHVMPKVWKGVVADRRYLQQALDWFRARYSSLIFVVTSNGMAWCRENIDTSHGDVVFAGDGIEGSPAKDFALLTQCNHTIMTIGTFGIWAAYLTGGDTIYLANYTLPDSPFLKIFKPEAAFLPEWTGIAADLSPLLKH

[11] = Binding affinity to L-cysteine assessed as covalent adduct formation at 0.06 mmol by 1H NMR analysis; conditions: TDE = time-dependent effect
Procedure, shortened: (§4)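 Amino acid (0.06 mmol; cysteine in d6-DMSO, serine in D2O) added to inhibitor (0.06 mmol) in d6-DMSO in an NMR tube, mixed by shaking; 1H-NMR (400 MHz) recorded at 298 K at time points from 0-190 min to follow adduct formation.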

Neisseria meningitidis [12] = experiment: Inhibition of Neisseria meningitidis alpha-1,4-galactosyltransferase at 0.1 to 100 uM using lactose as substrate after 20 mins in presence of UDP-Gal and measured in presence of varying acceptor concentration by malachite green dye-based assay
Procedure, shortened: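 Activated LgtC with inhibitor (0.1-100 µM), UDP-Gal 28 µM, lactose varied 2-50 mM, MnCl2 5 mM, CIP 10 U/ml, lysozyme 1 mg/ml, 0.01% Triton in 13 mM HEPES pH 7.0, no pre-incubation; 20 min at 30 °C, donor turnover 20-50%; malachite green detection of UDP; triplicate.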

Neisseria meningitidis [13] = experiment: Inhibition of Neisseria meningitidis alpha-1,4-galactosyltransferase C246S mutant expressed in Escherichia coli BL21(DE3) at 100 uM using lactose as substrate in presence of UDP-Gal measured after 20 min by malachite green dye-based assay; procedure, shortened: as §2
Bos taurus = species on record: Bos taurus; experiment: Inhibition of bovine beta-1,4-galactosyltransferase at 100 uM using GLcNAc as substrate in presence of UDP-Gal measured after 20 mins by malachite green dye-based assay
Neisseria meningitidis [14] = experiment: Binding affinity to Neisseria meningitidis alpha-1,4-galactosyltransferase assessed as covalent adduct formation at 100 uM after 20 mins by mass spectrometric analysis
Procedure, shortened: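 LgtC stock without DTT activation, diluted in 13 mM HEPES pH 7.0, incubated with inhibitor (100 or 50 µM, added in DMSO; 10% final DMSO) for 20 min at 30 °C; samples injected directly for electrospray MS to detect protein-inhibitor adducts.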

[15] = Binding affinity to L-serine assessed as covalent adduct formation at 0.06 mmol by 1H NMR analysis; procedure, shortened: as §4

Intestinal-type alkaline phosphatase (Bos taurus), sequence (P19111 20-506 limits assumed): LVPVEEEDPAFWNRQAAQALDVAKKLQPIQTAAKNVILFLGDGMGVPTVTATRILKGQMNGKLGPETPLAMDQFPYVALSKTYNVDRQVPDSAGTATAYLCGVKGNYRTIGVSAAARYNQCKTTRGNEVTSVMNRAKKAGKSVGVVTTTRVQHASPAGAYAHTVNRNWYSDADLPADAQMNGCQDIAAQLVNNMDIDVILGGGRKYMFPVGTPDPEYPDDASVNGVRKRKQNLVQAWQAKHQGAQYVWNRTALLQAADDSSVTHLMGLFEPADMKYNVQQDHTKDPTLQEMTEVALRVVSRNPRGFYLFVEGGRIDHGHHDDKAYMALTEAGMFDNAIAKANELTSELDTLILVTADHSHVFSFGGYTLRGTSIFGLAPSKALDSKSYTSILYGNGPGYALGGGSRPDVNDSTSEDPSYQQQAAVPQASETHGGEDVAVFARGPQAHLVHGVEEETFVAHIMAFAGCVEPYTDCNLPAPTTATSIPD

Row | SMILES | inhibition (Neisseria meningitidis [1]) | inhibition (Neisseria meningitidis [2]) | inhibition (Neisseria meningitidis [3]) | inhibition (Neisseria meningitidis [4]) | inhibition (Neisseria meningitidis [5]) | inhibition (Pasteurella multocida) | inhibition [6] | inhibition (Neisseria meningitidis [7]) | Activity [8] | IC50 [9] | inhibition [10] | Activity [11] | inhibition (Neisseria meningitidis [12]) | inhibition (Neisseria meningitidis [13]) | inhibition (Bos taurus) | Activity (Neisseria meningitidis [14]) | Activity [15]
1 | Cc1nn(-c2ccccc2)c(O)c1Cc1ccccc1C(F)(F)F | inactive |  |  |  |  |  |  |  |  |  |  |  |  |  |  |  | 
2 | COc1ccc(/C=C2\SC(=S)N(c3ccccc3)C2=O)cc1Br | inactive | inactive |  |  |  |  |  |  |  |  |  |  |  |  |  |  | 
3 | CC1=NN(c2ccccc2)C(=O)/C1=C\c1ccccc1C(F)(F)F |  |  | inactive | Active | 30% | inactive | inactive | 23% | inactive | 27 µM | inactive | Tde | inactive | Active | inactive | Active | inactive
